We go through one compound from ChEMBL document CHEMBL1275561, “In vitro activities of doripenem, a new broad-spectrum carbapenem, against recently collected clinical anaerobic isolates, with emphasis on the Bacteroides fragilis group” (2008).

Common to all, as to assay type: functional
Test [1] deals with Cutibacterium acnes. The experiment in a line: Antimicrobial activity against Propionibacterium acnes assessed as resistant isolates by agar dilution method. The essentials: (§1)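 Agar dilution following CLSI on brucella agar with 5% lysed defibrinated sheep blood and 1 μg/ml vitamin K1, plates made on test day. Log-phase cells at 0.5 McFarland, about 10^5 CFU/spot by Steers replicator, 48 h anaerobic at 37°C. MIC read as the lowest concentration causing a marked growth change versus control. Resistance counted by CLSI anaerobe breakpoints. Eubacterium lentum ATCC 43055 served as control.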

Test [2] concerns Bacteroides thetaiotaomicron. The test can be described thus: Antimicrobial activity against Bacteroides thetaiotaomicron assessed as resistant isolates by agar dilution method. The essentials:
(§2)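 CLSI agar dilution on enriched brucella agar (5% lysed defibrinated sheep blood, 1 μg/ml vitamin K1), plates made on test day. Log-phase inocula adjusted to 0.5 McFarland; about 10^5 CFU/spot by Steers replicator. Incubated anaerobically at 37°C for 48 h. MIC was the lowest concentration giving a marked change in growth versus the drug-free control plate. Resistance rates used CLSI anaerobe breakpoints. Controls were B. fragilis ATCC 25285 and B. thetaiotaomicron ATCC 29741.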

The next test relates to [Clostridium] innocuum. The test can be described thus: Antimicrobial activity against Clostridium innocuum assessed as resistant isolates by agar dilution method. As to conditions: pooled result: one value given for 4 cell lines, strains, targets or settings.
The subject of test [3] is Finegoldia magna. The test can be described thus: Antimicrobial activity against Finegoldia magna by agar dilution method in presence of beta-lactamase inhibitor Sulbactam. A digest of the protocol:
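Gram-positive anaerobes were tested by CLSI agar dilution on brucella agar enriched with 5% lysed defibrinated sheep blood and 1 μg/ml vitamin K1. Inoculum was log-phase growth at 0.5 McFarland, about 10^5 CFU/spot by replicator. Incubation was anaerobic, 37°C, 48 h. MIC was the lowest concentration with a marked growth change versus the drug-free plate. Eubacterium lentum ATCC 43055 was the control, and tests were repeated if it fell outside the CLSI range.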

In test [4] the test system is Parabacteroides distasonis. The experiment in a line: Antimicrobial activity against Bacteroides distasonis assessed as resistant isolates by agar dilution method. The essentials:
as §2

The test system of the next test is Parabacteroides merdae. The test can be described thus: Antimicrobial activity against Bacteroides merdae assessed as resistant isolates by agar dilution method. The essentials: as §2
Another test deals with Bacteroides nordii. The experiment in a line: Antimicrobial activity against Bacteroides nordii assessed as resistant isolates by agar dilution method. A digest of the protocol: as §2
The subject of another test is Bacteroides caccae. The experiment in a line: Antimicrobial activity against Bacteroides caccae assessed as resistant isolates by agar dilution method. The essentials: as §2
A further test has as its system Clostridioides difficile. The experiment in a line: Antimicrobial activity against Clostridium difficile by agar dilution method in presence of beta-lactamase inhibitor Sulbactam. A digest of the protocol: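 MICs by CLSI agar dilution on enriched brucella agar (5% lysed defibrinated sheep blood, 1 μg/ml vitamin K1). Log-phase inoculum at 0.5 McFarland, about 10^5 CFU/spot by replicator. Plates held anaerobically at 37°C for 48 h. Endpoint was the lowest concentration giving a marked change in growth against the control plate. Eubacterium lentum ATCC 43055 was the control.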

Test [5] relates to Finegoldia magna. The test can be described thus: Antimicrobial activity against Finegoldia magna assessed as resistant isolates by agar dilution method. A digest of the protocol:
as §1

For another test, the system named is Bacteroides eggerthii. The experiment in a line: Antimicrobial activity against Bacteroides eggerthii assessed as resistant isolates by agar dilution method. The essentials:
as §2

The test system of a further test is Phocaeicola vulgatus. The test can be described thus: Antimicrobial activity against Bacteroides vulgatus assessed as resistant isolates by agar dilution method. A digest of the protocol:
as §2

The next test relates to Propionibacterium. The experiment in a line: Antimicrobial activity against Propionibacterium sp. assessed as resistant isolates by agar dilution method. The essentials:
as §1

The next test concerns Bacteroides uniformis. The test can be described thus: Antimicrobial activity against Bacteroides uniformis assessed as resistant isolates by agar dilution method. The essentials:
as §2

A further test concerns Bacteroides fragilis. The test can be described thus: Antimicrobial activity against Bacteroides fragilis assessed as resistant isolates by agar dilution method. A digest of the protocol: as §2
For a further test, the system named is Bacteroides ovatus. The experiment in a line: Antimicrobial activity against Bacteroides ovatus assessed as resistant isolates by agar dilution method. A digest of the protocol: as §2
Test [6] has as its system Peptoniphilus asaccharolyticus. The test can be described thus: Antimicrobial activity against Peptoniphilus asaccharolyticus assessed as resistant isolates by agar dilution method. As to conditions: pooled result: one value given for 4 cell lines, strains, targets or settings. A digest of the protocol:
as §1

Test [7] relates to Cutibacterium acnes. The experiment in a line: Antimicrobial activity against Propionibacterium acnes by agar dilution method in presence of beta-lactamase inhibitor Sulbactam. The essentials:
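Log-phase isolates were adjusted to 0.5 McFarland, and about 10^5 CFU/spot was delivered by Steers replicator. Plates were incubated anaerobically at 37°C for 48 h. MIC was the lowest concentration giving a marked growth change versus the control plate. Eubacterium lentum ATCC 43055 was the QC strain, with repeats when out of range.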

“And” between values parts separate entries of the source, which are not always exact repeats. Equal entries are not always repeated.

In the case of `CC1(C)S[C@@H]2[C@H](NC(=O)[C@H](N)c3ccccc3)C(=O)N2[C@H]1C(=O)O` [AMPICILLIN], the Activity amounted to 0% with Cutibacterium acnes [1]; 3.8% in [2]; 5.6% in [Clostridium] innocuum; 6.7% in test [4]; 0% with Parabacteroides merdae; 0% in the test on Bacteroides nordii. Moreover, the Activity in the test with Bacteroides caccae, in the test on Finegoldia magna [5], in the test with Bacteroides eggerthii, in the test on Phocaeicola vulgatus, in the test with Propionibacterium and in the test with Bacteroides uniformis was 0% throughout. Besides, the Activity is 4.5% in the test with Bacteroides fragilis, 11.4% in the test on Bacteroides ovatus and 0% in test [6]. Also, the MIC is 2 mg/L in the test with Finegoldia magna [3]; 2 mg/L with Finegoldia magna [3] (Finegoldia magna, read-out: MIC); 4 mg/L with Clostridioides difficile; 0.25 mg/L and 0.5 mg/L in the test on Cutibacterium acnes [7]; 0.25 mg/L in the test on Cutibacterium acnes [7] (Cutibacterium acnes, read-out: MIC).
